Legend:
[1] = target: T1, Human immunodeficiency virus type 1 protease (Human immunodeficiency virus 1, UniProt Q72874); assay: Inhibitory activity of the Compound was tested against HIV protease enzyme.
How it was run: (§1)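 HIV-1 protease from the BRU strain was expressed in a microbial host. Activity was followed as hydrolysis of the octapeptide substrate VSQN-β-naphthylalanine-PIV, using a modified version of Heimbach's method.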

[2] = target: T1, Human immunodeficiency virus type 1 protease; assay: Inhibitory activity of the Compound was tested against HIV protease enzyme.(value reported by Roche group)
[3] = target: T1, Human immunodeficiency virus type 1 protease; assay: Binding affinity against HIV protease enzyme.(by Dixon analysis); how it was run: as §1
[4] = target: T1, Human immunodeficiency virus type 1 protease; assay: (§2) Inhibitory activity of the Compound was tested against HIV protease enzyme
How it was run: (§3)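 HIV-1 protease (BRU strain), microbially expressed; activity followed as hydrolysis of the octapeptide substrate VSQN-β-naphthylalanine-PIV, using a modified literature method.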

[5] = target: T1, Human immunodeficiency virus type 1 protease; assay: as §2; how it was run: as §3; remark: listed apart in the source
[6] = target: T1, Human immunodeficiency virus type 1 protease; assay: Inhibitory activity of the Compound was tested against HIV protease enzyme.(value reported by Rich etal)
[7] = target: T1, Human immunodeficiency virus type 1 protease; assay: Binding affinity against HIV Protease enzyme.(by Dixon analysis); how it was run: as §1

In the case of `CC(C)[C@H](NC(=O)COc1cccc2ccccc12)C(=O)N[C@@H](Cc1ccccc1)[C@H](O)C(=O)N1CCC[C@H]1C(=O)NC(C)(C)C`, the IC50 [1] is reported as 1.9 nM.

`CC(C)[C@H](NC(=O)OCc1ccccc1)C(=O)N[C@@H](Cc1ccccc1)[C@H](O)C(=O)N1CCC[C@H]1C(=O)NC(C)(C)C` was tested, and the IC50 [1] was 4.3 nM.

`CC[C@H](C)[C@H](NC(=O)[C@@H]1CCCN1C(=O)[C@H](O)[C@H](Cc1ccccc1)NC(=O)[C@H](CC(N)=O)NC(=O)OCc1ccccc1)C(=O)N[C@H](C(=O)OC)C(C)C` gave an IC50 [1] of 25 nM.

Compound `CC(C)(C)NC(=O)[C@@H]1CCCCN1C[C@@H](O)[C@H](Cc1ccccc1)NC(=O)[C@H](CC(N)=O)NC(=O)OCc1ccccc1` has an IC50 [2] of 18 nM.

`CC(C)(C)NC(=O)[C@@H]1CCCN1C(=O)C(=O)[C@H](Cc1ccccc1)NC(=O)[C@H](CC(N)=O)NC(=O)OCc1ccccc1` showed an IC50 [1] of 20 nM.

`CC(C)(C)NC(=O)[C@@H]1C[C@@H]2CCCC[C@@H]2CN1C(=O)[C@@H](O)[C@H](Cc1ccccc1)NC(=O)[C@H](CC(N)=O)NC(=O)OCc1ccccc1` was tested, and the IC50 [1] was 84 nM.

In the case of `CC(C)(C)NC(=O)[C@@H]1CCCN1C(=O)[C@H](O)[C@H](Cc1ccccc1)NC(=O)[C@H](CC(N)=O)NC(=O)OCc1ccccc1`, the IC50 [1] is reported as 3100 nM.

`CC(C)(C)NC(=O)[C@@H]1CCCN1C(=O)[C@@H](O)[C@H](Cc1ccccc1)NC(=O)[C@H](CC(N)=O)NC(=O)c1ccc2ccccc2n1` was tested, and the IC50 [1] was 1.1 nM and the Ki [3] was 0.9 nM.

Work on `CC(C)(C)OC(=O)[C@@H]1CCCN1C[C@H](O)[C@H](Cc1ccccc1)NC(=O)[C@H](CC(N)=O)NC(=O)OCc1ccccc1` yielded an IC50 [4] of 180 nM, an IC50 [5] of 130 nM and an IC50 [6] of 450 nM.

In the case of `CC(C)(C)NC(=O)[C@@H]1CCCN1C(=O)[C@@H](O)[C@H](Cc1ccccc1)NC(=O)[C@H](CC(N)=O)NC(=O)COc1ccc2ccccc2c1`, the IC50 [1] is reported as 1.3 nM.

In the case of `CC(C)(C)NC(=O)[C@@H]1CCCN1C[C@@H](O)[C@H](Cc1ccccc1)NC(=O)[C@H](CC(N)=O)NC(=O)OCc1ccccc1`, the IC50 [2] is reported as 210 nM.

`CC(C)(C)NC(=O)[C@@H]1CC2CCCCC2CN1C[C@@H](O)[C@H](Cc1ccccc1)NC(=O)[C@H](CC(N)=O)NC(=O)OCc1ccccc1` (stereo not given in full) showed an IC50 [2] of less than 2.7 nM.

`CC(C)(C)NC(=O)[C@@H]1CCCN1C(=O)[C@@H](O)[C@H](Cc1ccccc1)NC(=O)OCc1ccccc1` was tested, and the IC50 [1] was 460 nM.

In the case of `CC(C)(C)NC(=O)[C@@H]1CCCN1C(=O)C(=O)[C@H](Cc1ccccc1)NC(=O)OCc1ccccc1`, the IC50 [1] is reported as 600 nM.

Work on `CC(C)(C)NC(=O)[C@@H]1CCCN1C(=O)[C@@H](O)[C@H](Cc1ccccc1)NC(=O)[C@H](CC(N)=O)NC(=O)COc1cccc2ccccc12` yielded an IC50 [1] of 0.58 nM and a Ki [7] of 0.4 nM.

`CC(C)(C)NC(=O)[C@@H]1CCCCN1C(=O)[C@@H](O)[C@H](Cc1ccccc1)NC(=O)[C@H](CC(N)=O)NC(=O)OCc1ccccc1` was tested, and the IC50 [1] was 26 nM.

`CC(C)(C)NC(=O)[C@@H]1C[C@@H]2CCCC[C@@H]2CN1C(=O)[C@@H](O)[C@H](Cc1ccccc1)NC(=O)[C@H](CC(N)=O)NC(=O)c1ccc2ccccc2n1` was tested, and the IC50 [1] was 27 nM.

Compound `CC(C)(C)OC(=O)[C@@H]1CCCN1C[C@@H](O)[C@H](Cc1ccccc1)NC(=O)OCc1ccccc1` has an IC50 [2] of 6500 nM.

`CC[C@H](C)[C@H](NC(=O)[C@@H]1CCCN1C(=O)[C@@H](O)[C@H](Cc1ccccc1)NC(=O)[C@@H](CC(N)=O)NC(=O)OCc1ccccc1)C(=O)N[C@H](C(=O)OC)C(C)C` gave an IC50 [1] of 3.1 nM.

Compound `CC(C)(C)NC(=O)[C@@H]1CCCN1C(=O)[C@@H](O)[C@H](Cc1ccccc1)NC(=O)[C@H](CC(N)=O)NC(=O)OCc1ccccc1` has an IC50 [1] of 7.4 nM and a Ki [7] of 4 nM.

— ChEMBL document CHEMBL1125429, “Intriguing structure-activity relations underlie the potent inhibition of HIV protease by norstatine-based peptides” (J Med Chem, 1992)
